pIC50: −log10 of the molar value.
Assays:
[1] = Antiproliferative activity against rat PC12 cells after 24 hrs by Alamar blue assay; type: functional, cell-based, PC-12; conditions: for pIC50: Rattus norvegicus, PC-12, 24 h, read-out: IC50; for IC50: pc-12
Method in brief: (§1)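 Cells seeded at 5000 per well and preincubated 24 h at 37 °C/5% CO₂, then exposed to compounds in DMSO (final DMSO 0.5%; DMSO-only controls) at 6.25–200 µM for a further 24 h at 37 °C. Alamar Blue added to 10% final, fluorescence read (ex 535/em 590 nm) after 4 h and 24 h further incubation. IC50 from triplicates.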

HepG2 = assay: Antiproliferative activity against human HepG2 cells after 24 hrs by Alamar blue assay; type: functional, cell-based; conditions: for pIC50: Homo sapiens, HepG2, 24 h, read-out: IC50; for IC50: hepg2; method in brief: as §1
[2] = Antiproliferative activity against human HL60 cells after 24 hrs by Alamar blue assay; type: functional, cell-based, HL-60; conditions: for pIC50: Homo sapiens, HL-60, 24 h, read-out: IC50; for IC50: hl-60; method in brief: as §1

| pIC50 (HepG2) | IC50 (HepG2) | SMILES | pIC50 [1] | pIC50 [2] | IC50 [2] | IC50 [1] |
| --- | --- | --- | --- | --- | --- | --- |
| 4.39 |  | CC(=O)N[C@@H](CO)C(=O)/C=C/c1ccc(-c2ccccc2)cc1 | 4.23 | 4.30 |  |  |
|  | ND(Unstable) | CC(=O)N[C@@H](CO)[C@H](O)/C=C/c1ccccc1 |  |  | ND(Unstable) | ND(Unstable) |
|  | ND(Unstable) | CC(=O)N[C@@H](CO)[C@H](O)/C=C/c1ccc(-c2ccccc2)cc1 |  |  | ND(Unstable) | ND(Unstable) |

Continued, compound first:

| SMILES | pIC50 (HepG2) | IC50 (HepG2) | pIC50 [1] | pIC50 [2] | IC50 [2] | IC50 [1] |
| --- | --- | --- | --- | --- | --- | --- |
| CCCCCCCCCCCCC/C=C/C(=O)[C@H](CO)NC(C)=O | 3.76 |  | < 3.70 | 4.37 |  |  |
| CC(=O)N[C@@H](CO)C(=O)/C=C/c1ccccc1 | < 3.70 |  | 4.38 | 4.32 |  |  |
| CCCCCCCCc1ccc(/C=C/C(=O)[C@H](CO)NC(C)=O)cc1 | 4.19 |  | 4.15 |  | ND(Unstable) |  |
| CCCCCCCCCCCCC/C=C/[C@@H](O)[C@H](CO)NC(C)=O | 4.24 |  | 4.01 | 4.59 |  |  |
| CCCCCCCCc1ccc(/C=C/[C@@H](O)[C@H](CO)NC(C)=O)cc1 | 4.51 |  | 4.40 | 4.96 |  |  |

Reference: ChEMBL document CHEMBL3351976, “Flexible, polymer-supported synthesis of sphingosine derivatives provides ceramides with enhanced biological activity” (Bioorg Med Chem, 2014)
